# Active and inactive are the calls of the source. The calls are words filed in the database; no cut-off is given here.
# Assays:
# A-375 [1] = assay: Antitumor activity against human A-375 cells xenografted in NMRI-Foxn1nu mouse assessed as reduction in tumor volume at 30 mg/kg, ip administered as 3 days on and 2 days off schedule and measured after 15 days; format: functional; set-up: scale not given: the % may be the effect or the level left; conditions: time 15 day
# Summary of the method: (§1)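 Female NMRI-Foxn1nu mice with subcutaneous A375 flank tumors, grouped by matched tumor volume. Dosing: 30 mg/kg ip or saline, 3 days daily then 2 days off. Tumors measured by digital caliper until day 15. Excised tumors then sized as (W × D × L)/2 and weighed. n = 8; Mann–Whitney two-tailed test for the excised endpoints.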
# HEK293 = assay: Inhibition of REV-ERBbeta (unknown origin) transcription expressed in HEK293 cells harboring mutated RevRE incubated for 24 hrs by gaussia luciferase based assay; format: cell-based; conditions: Homo sapiens
# Summary of the method: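 HEK-293 cells cotransfected with REV-ERBβ and a luciferase reporter bearing a mutated RevRE that REV-ERB cannot bind. Luciferase activity expressed as fold over DMSO vehicle. Mean ± SEM, n = 6.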
# [2] = Aqueous kinetic solubility of the compound in PBS at pH 7.4 at 250 uM incubated for 24 hrs by UPLC/MS analysis; format: physicochemical; conditions: read-out: Kinetic_solubility
# Summary of the method: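 Kinetic solubility measured in phosphate-buffered saline, pH 7.4. Mean of at least two independent experiments, each run in two technical replicates.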
# BT-474 [3] = assay: Induction of apoptosis in human BT-474 cells assessed as increase in caspase activity after 24 hrs; format: functional, cell-based; conditions: dose 2.5-10 µM
# Summary of the method: (§2)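 BT-474 cells treated at a range of concentrations. Apoptosis read out as caspase activity and as cleaved PARP protein by immunoblot.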
# [4] = Metabolic stability in mouse liver microsomes assessed as parent compound remaining preincubated for 15 mins followed by NADPH addition and measured after 1 hr by LC-MS/MS analysis; format: ADME, Microsome; conditions: time 75 min, read-out: Stability
# Summary of the method: (§3)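 Microsomal stability assessed in mouse, human, rat or dog liver microsomes with NADPH cofactor. Half-life and percent parent remaining at 60 and 120 min reported. Mean of at least two independent experiments, each in two technical replicates.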
# [5] = Metabolic stability in human liver microsomes assessed as parent compound remaining preincubated for 15 mins followed by NADPH addition and measured after 2 hrs by LC-MS/MS analysis; format: ADME, Microsome; conditions: time 135 min, read-out: Stability; summary of the method: as §3
# [6] = Tolerability in CD1 mouse assessed as lethargy at 138 micromol/kg, ip; format: toxicity; conditions: in vivo, dose 138 µmol/kg
# Summary of the method: (§4)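 Female CD1 mice given daily ip injections at 138 μmol/kg (62 mg/kg). Animals observed for arched backs and lethargy.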
# [7] = Metabolic stability in rat liver microsomes assessed as half life preincubated for 15 mins followed by NADPH addition and measured after 1 to 2 hrs by LC-MS/MS analysis; format: ADME, Microsome; conditions: liver microsomes, time 75-135 min; summary of the method: as §3
# [8] = Metabolic stability in mouse liver microsomes assessed as parent compound remaining preincubated for 15 mins followed by NADPH addition and measured after 2 hrs by LC-MS/MS analysis; format: ADME, Microsome; conditions: time 135 min, read-out: Stability; summary of the method: as §3
# [9] = Metabolic stability in rat liver microsomes assessed as parent compound remaining preincubated for 15 mins followed by NADPH addition and measured after 1 to 2 hrs by LC-MS/MS analysis; format: ADME, Microsome; conditions: time 75-135 min; summary of the method: as §3
# MDA-MB-231 = assay: Cytotoxicity against human MDA-MB-231 cells; format: functional
# Summary of the method: (§5)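 Human cancer lines (A375, MDA-MB-231, OMM-1, UPMM-2, CAPAN-2, HepG2, HT-29, HCT116) treated up to 30 μM. CC50 derived from concentration–response viability plots. Mean ± SEM, n ≥ 6. Two-tailed unpaired t test used between compounds.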
# [10] = Tolerability in CD1 mouse assessed as change in food intake at 69 micromol/kg, ip administered as 3 days on and 2 days off schedule and measured after 15 days; format: toxicity, organism-based; conditions: in vivo, 360 h, dose 69 µmol/kg, time 15 day
# Summary of the method: (§6)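 Female CD1 mice given 69 μmol/kg (31 mg/kg) ip, 3 days daily then 2 days off, or saline. Body weight, food intake and water intake monitored daily for 15 days. Weight expressed relative to the day before treatment (100%). Mean ± SEM, n = 3.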
# [11] = Tolerability in CD1 mouse assessed as change in body weight at 69 micromol/kg, ip administered as 3 days on and 2 days off schedule and measured after 15 days; format: toxicity, organism-based; conditions: in vivo, 360 h, dose 69 µmol/kg, time 15 day; summary of the method: as §6
# Mus musculus = assay: In vivo inhibition of REV-ERB in human A375 cells xenografted in NMRI-Foxn1nu mouse assessed as increase in BMAL1 gene expression at 30 mg/kg, ip administered for 2 days and measured after 48 hrs
# [12] = Tolerability in CD1 mouse assessed as appearance of arched backs at 138 micromol/kg, ip; format: toxicity; conditions: in vivo, dose 138 µmol/kg; summary of the method: as §4
# BT-474 [13] = assay: Induction of apoptosis in human BT-474 cells assessed as increase in cleaved PARP level after 24 hrs; format: functional, cell-based; conditions: dose 2.5-10 µM; summary of the method: as §2
# [14] = Metabolic stability in mouse liver microsomes assessed as half-life preincubated for 15 mins followed by UDPGA addition and measured after 2 hrs by LC-MS/MS analysis
# [15] = Cytotoxicity against human OMM-1 cells; format: functional; summary of the method: as §5
# [16] = Metabolic stability in dog liver microsomes assessed as parent compound remaining preincubated for 15 mins followed by NADPH addition and measured after 1 to 2 hrs by LC-MS/MS analysis; format: ADME, Canis lupus familiaris, Microsome; conditions: time 75-135 min; summary of the method: as §3
# A-375 [17] = assay: Antitumor activity against human A-375 cells xenografted in NMRI-Foxn1nu mouse assessed as tumor growth inhibition at 30 mg/kg, ip administered as 3 days on and 2 days off schedule and measured after 15 days; format: functional; conditions: A-375, 360 h, time 15 day, read-out: TGI; summary of the method: as §1
# HepG2 = assay: Cytotoxicity against human HepG2 cells; format: functional; summary of the method: as §5
# A375 (human) [18] = assay: Inhibition of autophagy in human A375 cells expressing EGFP-LC3B assessed as increase in SQSTM1 protein level at 2.5 uM after 24 hrs by immunoblotting analysis
# A375 (human) [19] = assay: Inhibition of autophagy in human A375 cells expressing EGFP-LC3B assessed as accumulation of autophagosome after 24 hrs by Hoechst 33342 staining based fluorescent microscopy analysis; conditions: dose 1.25-5 µM
# [20] = Metabolic stability in mouse liver microsomes assessed as half life preincubated for 15 mins followed by UDPGA addition and measured after 2 hrs by LC-MS/MS analysis; format: ADME, Microsome; conditions: time 135 min
# Summary of the method: (§7)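 Mouse and human liver microsomes incubated with UDPGA cofactor. Half-life and percent parent remaining at 120 min reported. Mean of at least two independent experiments, each in two technical replicates.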
# [21] = Metabolic stability in human liver microsomes assessed as half life preincubated for 15 mins followed by NADPH addition and measured after 1 to 2 hrs by LC-MS/MS analysis; format: ADME, Microsome; conditions: liver microsomes, time 75-135 min; summary of the method: as §3
# [22] = Metabolic stability in human liver microsomes assessed as parent compound remaining preincubated for 15 mins followed by UDPGA addition and measured after 2 hrs by LC-MS/MS analysis; format: ADME, Microsome; conditions: time 135 min, read-out: Stability; summary of the method: as §7
# [23] = Cytotoxicity against human UPMM-2 cells; format: functional; summary of the method: as §5
# BT-474 [24] = assay: Cytotoxicity against human BT-474 cells; format: functional
# Summary of the method: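 BT-474 breast cancer cells and nontumorigenic HMECs treated 48 h with concentrations up to 30 μM. CC50 derived from concentration–response viability plots. Values >30 μM assigned when viability fell by less than 50% of vehicle at 30 μM. Mean ± SEM, n ≥ 3.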
smiles,measurement,setting,value
Fc1ccc(C2(NCc3ccc(F)c(CC4CCNCC4)c3)CCCC2)cc1,Activity,A-375 [1],60%
same,inhibition,HEK293,inactive
same,"solubility kinetic at 24 h, 250 µM",[2],> 250 µM
same,Activity,BT-474 [3],Dose-Dependent Effect
same,remaining at 1 h,[4],84%
same,remaining at 2 h,[5],68%
same,Activity,[6],Non-Toxic
same,half-life,[7],> 1 h
same,remaining at 2 h,[8],72%
same,Stability,[9],98%
same,CC50,MDA-MB-231,2.97 µM
same,Activity,[10],Non-Toxic
same,Activity,[11],Non-Toxic
same,inhibition,Mus musculus,Active
same,Activity,[12],Non-Toxic
same,Activity,BT-474 [13],Dose-Dependent Effect
same,t1/2 at 2 h,[14],> 2 h
same,CC50,[15],1.14 µM
same,Stability,[16],89%
same,inhibition in vivo at 30 mg/kg,A-375 [17],55%
same,CC50,HepG2,1.49 µM
same,inhibition,A375 (human) [18],Active
same,inhibition,A375 (human) [19],Dose-Dependent Effect
same,half-life,[20],> 2 h
same,half-life,[21],> 2 h
same,remaining at 2 h,[22],95%
same,CC50,[23],1.09 µM
same,CC50,BT-474 [24],2.31 µM
